Assay results: ChEMBL document CHEMBL3585285, “Amino Acid Thioester Derivatives: A Highly Promising Scaffold for the Development of Metallo-β-lactamase L1 Inhibitors” (ACS Med Chem Lett, 2015)
In brackets after ≈: the same amount, converted by molar mass. Activity calls are given as the source filed them. No cut-off for these calls is given here.

What was measured:
Beta-lactamase L1 [1] = molecular target: T1, Beta-lactamase L1 (Stenotrophomonas maltophilia, UniProt P52700); assay: Mixed-type inhibition of Stenotrophomonas maltophilia L1 overexpressed in Escherichia coli BL21 (DE3) using cefazolin as substrate incubated for 30 mins prior to testing by Lineweaver-Burk plot analysis
Escherichia coli [2] = assay: Antibacterial activity against Escherichia coli assessed as imipenem MIC after 12 hrs by macrodilution broth method (reference value: 0.5 ug/ml); format: functional
Escherichia coli [3] = assay: Antibacterial activity against Escherichia coli assessed as cefazolin MIC after 12 hrs by macrodilution broth method (reference value: 64 ug/ml); format: functional
[4] = molecular target: Metallo-beta-lactamase type 2 (Bacteroides fragilis) (UniProt P25910); assay: Inhibition of Bacteroides fragilis CcrA overexpressed in Escherichia coli BL21 (DE3) assessed as cefazolin MIC at 16 ug/ml after 12 hrs by macrodilution broth method
Summary of the method: (§1)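 MICs of antibiotic were measured with and without inhibitor at a final 16 μg/mL in E. coli BL21(DE3) carrying pMSZ02-CcrA, pET26b-NDM-1, pET26b-ImiS or pET26b-L1, plus plasmid-free BL21(DE3) as a control. Cefazolin was the antibiotic for the CcrA, NDM-1 and L1 strains; imipenem was used for the ImiS strain.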

[5] = Inhibition of NDM1 (unknown origin) overexpressed in Escherichia coli BL21 (DE3) using cefazolin as substrate incubated for 30 mins prior to testing by UV spectrophotometric analysis
Summary of the method: (§2)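 Each enzyme (CcrA or NDM-1) was assayed on cefazolin hydrolysis followed at 262 nm. Initial rates were measured in triplicate with or without inhibitor and averaged. IC50 is the concentration causing 50% loss of activity.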

[6] = system: Aeromonas veronii bv. sobria; assay: Inhibition of Aeromonas veronii bv. sobria ImiS overexpressed in Escherichia coli BL21 (DE3) assessed as imipenem MIC at 16 ug/ml after 12 hrs by macrodilution broth method
Summary of the method: as §1

Beta-lactamase L1 [7] = molecular target: T1, Beta-lactamase L1; assay: Inhibition of Stenotrophomonas maltophilia L1 overexpressed in Escherichia coli BL21 (DE3) using cefazolin as substrate incubated for 30 mins prior to testing by UV spectrophotometric analysis
[8] = molecular target: Beta-lactamase L1 (Stenotrophomonas maltophilia) (UniProt P52700); assay: Inhibition of Stenotrophomonas maltophilia L1 overexpressed in Escherichia coli BL21 (DE3) assessed as cefazolin MIC at 16 ug/ml after 12 hrs by macrodilution broth method
Summary of the method: as §1

[9] = Inhibition of Aeromonas veronii bv. sobria ImiS overexpressed in Escherichia coli BL21 (DE3) using imipenem as substrate incubated for 30 mins prior to testing by UV spectrophotometric analysis
Summary of the method: (§3)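 ImiS activity measured as imipenem hydrolysis monitored at 300 nm. Initial rates were taken with and without inhibitor, each in triplicate and averaged. IC50 is the inhibitor concentration giving a 50% drop in enzyme activity.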

[10] = molecular target: Beta-lactamase L1 (Stenotrophomonas maltophilia) (UniProt P52700); assay: Inhibition of Stenotrophomonas maltophilia L1 overexpressed in Escherichia coli BL21 (DE3) assessed as reduction of cefazolin MIC at 16 ug/ml after 12 hrs by macrodilution broth method relative to cefazolin-treated control
Summary of the method: as §1

[11] = Inhibition of NDM1 (unknown origin) overexpressed in Escherichia coli BL21 (DE3) assessed as cefazolin MIC at 16 ug/ml after 12 hrs by macrodilution broth method
Summary of the method: as §1

[12] = molecular target: Metallo-beta-lactamase type 2 (Bacteroides fragilis, UniProt P25910); assay: Inhibition of Bacteroides fragilis CcrA overexpressed in Escherichia coli BL21 (DE3) using cefazolin as substrate incubated for 30 mins prior to testing by UV spectrophotometric analysis
Summary of the method: as §2

[13] = molecular target: Metallo-beta-lactamase type 2 (Bacteroides fragilis) (UniProt P25910); assay: Inhibition of Bacteroides fragilis CcrA overexpressed in Escherichia coli BL21 (DE3) using cefazolin as substrate up to 5 uM incubated for 30 mins prior to testing by UV spectrophotometric analysis
Summary of the method: as §2

Escherichia coli [14] = assay: Antibacterial activity against Escherichia coli after 12 hrs by macrodilution broth method; format: functional
[15] = system: Aeromonas veronii bv. sobria; assay: Inhibition of Aeromonas veronii bv. sobria ImiS overexpressed in Escherichia coli BL21 (DE3) using imipenem as substrate up to 5 uM incubated for 30 mins prior to testing by UV spectrophotometric analysis
Summary of the method: as §3

T1 sequence (P52700 whole entry): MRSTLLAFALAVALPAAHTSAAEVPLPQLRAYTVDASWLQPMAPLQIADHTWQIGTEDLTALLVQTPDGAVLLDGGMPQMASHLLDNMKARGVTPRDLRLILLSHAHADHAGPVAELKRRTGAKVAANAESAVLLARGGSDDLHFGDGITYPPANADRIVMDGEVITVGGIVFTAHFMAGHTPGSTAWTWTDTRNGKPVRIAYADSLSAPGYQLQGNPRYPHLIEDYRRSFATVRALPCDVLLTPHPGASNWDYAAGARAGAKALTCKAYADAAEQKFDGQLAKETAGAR
Chain of Beta-lactamase L1 (Stenotrophomonas maltophilia) (P52700 34-290 limits assumed): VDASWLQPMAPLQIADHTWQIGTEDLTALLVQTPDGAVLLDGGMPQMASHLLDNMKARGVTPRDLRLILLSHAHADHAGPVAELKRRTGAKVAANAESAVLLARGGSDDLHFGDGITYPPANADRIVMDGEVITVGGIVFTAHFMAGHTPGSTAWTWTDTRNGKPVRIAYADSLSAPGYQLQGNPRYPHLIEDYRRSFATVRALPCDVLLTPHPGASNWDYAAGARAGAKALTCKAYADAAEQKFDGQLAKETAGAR
Chain of Metallo-beta-lactamase type 2 (Bacteroides fragilis) (P25910 whole entry): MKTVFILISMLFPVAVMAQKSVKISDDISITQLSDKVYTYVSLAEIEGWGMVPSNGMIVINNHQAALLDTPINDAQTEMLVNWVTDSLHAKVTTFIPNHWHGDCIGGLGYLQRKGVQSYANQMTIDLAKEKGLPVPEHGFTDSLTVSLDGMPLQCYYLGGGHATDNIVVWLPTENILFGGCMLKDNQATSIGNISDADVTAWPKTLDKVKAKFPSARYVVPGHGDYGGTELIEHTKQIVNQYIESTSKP
Chain of Metallo-beta-lactamase type 2 (P25910 whole entry): as above

| Structure (SMILES) | Ki (Beta-lactamase L1 [1]) [µM] | MIC (Escherichia coli [2]) [µg/mL] | MIC (Escherichia coli [3]) [µg/mL] | MIC [4] [µg/mL] | IC50 [5] [µM] | MIC [6] [µg/mL] | IC50 (Beta-lactamase L1 [7]) [µM] | MIC [8] [µg/mL] | IC50 [9] [µM] | fold change (FC) [10] | MIC [11] [µg/mL] | IC50 [12] [µM] | inhibition [13] | MIC (Escherichia coli [14]) [µg/mL] | inhibition [15] |
| --- | --- | --- | --- | --- | --- | --- | --- | --- | --- | --- | --- | --- | --- | --- | --- |
| CC(C)[C@H](NC(=O)Cc1cccs1)C(=O)SCC(=O)O | 0.28 | 0.5 | > 64 | 4 | 12.4 | 1 | 0.45 | 4 | 18.9 | 2 | 4 | 38.5 |  |  |  |
| O=C(O)CSC(=O)[C@H](Cc1ccccc1)NC(=O)Cc1cccs1 | 0.95 | 0.5 | 64 | 4 | 36.3 | 1 | 2.9 | 4 | 65.4 | 2 | 8 |  | inactive |  |  |
| C[C@@H](O)[C@H]1C(=O)N2C(C(=O)O)=C(SCCNC=N)C[C@H]12 [IMIPENEM ANHYDROUS] |  |  |  |  |  |  |  |  |  |  |  |  |  | 0.5 (≈ 1.67 µM) |  |
| O=C(O)CSC(=O)[C@H](CCCCNC(=O)Cc1cccs1)NC(=O)Cc1cccs1 | 0.19 | 0.5 | 64 | 4 |  | 2 | 1.08 | 4 |  | 2 | 4 |  | inactive |  | inactive |
| CSCC[C@H](NC(=O)Cc1cccs1)C(=O)SCC(=O)O | 0.11 | 0.5 | > 64 | 4 |  | 1 | 0.018 | 2 | 13.3 | 4 | 8 | 123 |  |  |  |
| CC(C)C[C@H](NC(=O)Cc1cccs1)C(=O)SCC(=O)O | 0.21 | 0.5 | 64 | 4 | 28.5 | 1 | 0.069 | 2 | 3.6 | 4 | 4 |  | inactive |  |  |
| C[C@H](NC(=O)Cc1cccs1)C(=O)SCC(=O)O | 0.41 | 0.5 | > 64 | 4 | 95.7 | 1 | 0.91 | 2 | 46.3 | 4 | 4 |  | inactive |  |  |
| Cc1nnc(SCC2=C(C(=O)O)N3C(=O)[C@@H](NC(=O)Cn4cnnn4)[C@H]3SC2)s1 [CEFAZOLIN] |  |  |  |  |  |  |  |  |  |  |  |  |  | 64 (≈ 141 µM) |  |
| O=C(O)CSC(=O)CNC(=O)Cc1cccs1 | 0.28 | 0.5 | 64 | 4 | 28.7 | 1 | 0.84 | 4 | 61.5 | 2 | 4 |  | inactive |  |  |
| O=C(O)CSC(=O)[C@@H]1CCCN1C(=O)Cc1cccs1 | 0.87 | 0.5 | 64 | 4 |  | 2 | 0.45 | 2 |  | 4 | 8 |  | inactive |  | inactive |
| O=C(O)CSC(=O)[C@H](CO)NC(=O)Cc1cccs1 | 0.17 | 0.5 | 64 | 4 |  | 1 | 1.49 | 4 | 60.1 | 2 | 8 |  | inactive |  |  |
| O=C(O)CSC(=O)[C@H](Cc1c[nH]c2ccccc12)NC(=O)Cc1cccs1 | 0.17 | 0.5 | 64 | 4 |  | 2 | 0.29 | 2 |  | 4 | 8 |  | inactive |  | inactive |
